Measurements from ChEMBL document CHEMBL5506013, “Mitochondria-Selective Dicationic Small-Molecule Ligand Targeting G-Quadruplex Structures for Human Colorectal Cancer Therapy” (J Med Chem, 2024).
The source made the active and inactive calls. The calls are words filed in the database; no cut-off is given here.

What was measured:
DNA [1] = assay: Binding affinity to HP19 DNA (non-G4 DNA) (unknown origin) assessed as increase in fluorescence intensity by fluorescence spectrophotometric analysis; assay type: nucleic-acid assay
In short: (§1)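 Oligonucleotides were pre-annealed at 95 °C for 10 min, then cooled slowly. Ligand (5 uM) was mixed with 20 uM DNA in buffer. Emission was collected over 550–800 nm, and enhancement was taken at 650 nm as F/F0.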

DNA [2] = assay: Binding affinity to SS19 DNA (non-G4 DNA) (unknown origin) assessed as dissociation constant measured upto 150 secs by isothermal titration calorimetry assay; assay type: nucleic-acid assay
HCT-116 [3] = assay: Induction of cell cycle arrest in human HCT-116 cells assessed as accumulation of cells at G0/G1 phase measured after 72 hrs by PI staining based flow cytometry analysis; assay type: functional; settings: dose 1-4 µM
In short: (§2)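 HCT116 cells treated at 0-4 uM for 72 h. Cell-cycle distribution measured by flow cytometry and G0/G1 percentage recorded.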

HCT-116 [4] = assay: Downregulation of COX2 mRNA level in human HCT-116 cells at 0 to 4 uM measured after 48 hrs by qRT-PCR analysis; assay type: functional, cell-based; settings: dose 0-4 µM
HCT-116 [5] = assay: Downregulation of ND1 gene expression in human HCT-116 cells at 0 to 4 uM measured after 48 hrs by q-PCR analysis; assay type: functional, cell-based; settings: dose 0-4 µM
HCT-116 [6] = assay: Downregulation of ATP8 mRNA level in human HCT-116 cells at 0 to 4 uM measured after 48 hrs by qRT-PCR analysis; assay type: functional, cell-based; settings: dose 0-4 µM
[7] = Drug localization in endoplasmic reticulum of living human HCT-116 cells assessed as colocalization at 4 uM incubated for 1 hr by ER-tracker blue staining based analysis; assay type: ADME, subcellular; settings: hct-116, 1 h
In short: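 Live HCT116 cells co-stained with ligand and ER-Tracker Blue. Colocalization assessed by confocal imaging.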

Quadruplex DNA [8] = assay: Binding affinity to Mut 55 G4 DNA (unknown origin) assessed as increase in fluorescence intensity by fluorescence spectrophotometric analysis; assay type: nucleic-acid assay; in short: as §1
Quadruplex DNA [9] = assay: Binding affinity to mito 78 G4 DNA (unknown origin) assessed as increase in fluorescence intensity by fluorescence spectrophotometric analysis; assay type: nucleic-acid assay
In short: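 Fluorescence titration in buffer. Ligand at 5 uM mixed with 20 uM pre-annealed DNA (95 °C for 10 min, slow cooling). Emission collected at 550-800 nm and monitored at 650 nm. Result reported as fold enhancement F/F0 over ligand alone.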

[10] = Drug localization in human HCT-116 cells overexpressing eBFP tagged Pif1 by measuring red foci at 4 uM incubated for 1 hr by hoechst33342 staining based analysis; assay type: ADME, cell-based; settings: hct-116, 1 h
In short: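 HCT116 cells overexpressing eBFP-tagged Pif1 (excitation 405 nm), with an eBFP-only control. Cells incubated with ligand 4 uM (excitation 488 nm) for 1 h, then red foci imaged by confocal microscopy in 100 cells. Mean ± SEM, t test.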

MDA-MB-231 = assay: Antiproliferative activity against human MDA-MB-231 cells measured after 48 hrs by MTT assay; assay type: functional, cell-based; settings: MDA-MB-231, 48 h
In short: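 Cells exposed to the ligands for 48 h. Viability was read by MTT, and the IC50 was derived from the response.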

DNA [11] = assay: Binding affinity to SS19 DNA (non-G4 DNA) (unknown origin) assessed as change in melting temperature at 5 uM by circular dichroism spectroscopic analysis; assay type: nucleic-acid assay
[12] = Toxicity in BALB/c nude mouse assessed as change in neutrophil count at 5 mg/kg, iv administered every two days for 16 days; assay type: organism-based; settings: in vivo, 384 h, time 16 day
In short: (§3)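 HCT116 xenograft-bearing male Balb/c nude mice (6/group) dosed iv at 5 mg/kg every two days or with PBS. Whole blood collected at sacrifice on day 16 for hematology parameters.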

HCT-116 [13] = assay: Induction of mitochondrial dysfunction in human HCT-116 cells assessed as decrease in oxygen consumption rate at upto 4 uM incubated for 3 hrs by Seahorse XFe24 analyzer; assay type: functional, cell-based
In short: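 Seahorse Mito-stress and glycolysis stress tests on HCT116 cells treated with ligand for 3 h. Oxygen consumption rate and extracellular acidification rate recorded.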

HCT-116 [14] = assay: Induction of cell cycle arrest in human HCT-116 cells assessed as accumulation of cells at G0/G1 phase at 1 to 4 uM measured after 72 hrs by PI staining based flow cytometry analysis (reference value: 50.66%); assay type: functional; settings: dose 1-4 µM; in short: as §2
HCT-116 [15] = assay: Induction of DNA damage in human HCT-116 assessed as increase in tail length at upto 4 uM incubated for 72 hrs in presence of MitoTEMPO by comet assay; assay type: functional, cell-based
HCT-116 [16] = assay: Downregulation of ND4 protein level in human HCT-116 cells at upto 4 uM incubated for 48 hrs by Western blot analysis; assay type: functional, cell-based
[17] = Drug localization in nucleus of human HCT-116 cells at 1 to 8 uM incubated for 1 hrs by hoechst33342 staining based live cell imaging analysis; assay type: ADME, subcellular; settings: hct-116, 1 h, dose 1-8 µM
HCT-116 [18] = assay: Downregulation of COX1 protein level in human HCT-116 cells at upto 4 uM incubated for 48 hrs by Western blot analysis; assay type: functional, cell-based
Quadruplex DNA [19] = assay: Binding affinity to Mut 78 G4 DNA (unknown origin) assessed as increase in fluorescence intensity by fluorescence spectrophotometric analysis; assay type: nucleic-acid assay; in short: as §1
HCT-116 [20] = assay: Downregulation of ND2 gene expression in human HCT-116 cells at 0 to 4 uM measured after 48 hrs by q-PCR analysis; assay type: functional, cell-based; settings: dose 0-4 µM
Quadruplex DNA [21] = assay: Binding affinity to mito 29 G4 DNA (unknown origin) assessed as dissociation constant measured upto 450 secs by surface plasmon resonance assay; assay type: nucleic-acid assay
In short: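 Surface plasmon resonance in buffer at 25 °C. Four G4-mtDNAs (Mito 78, Mito 55, Mito 29, Mito 0.5-16) and the hairpin HP19 served as substrates. Kd was derived from the sensorgrams.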

[22] = Drug localization in nucleus of human HCT-116 cells at 4 uM measured upto 12 hrs by hoechst33342 staining based live cell imaging analysis; assay type: ADME, subcellular; settings: hct-116, 12 h
HCT-116 [23] = assay: Downregulation of mitochondrial respiratory chain complex III level in human HCT-116 cells at upto 4 uM measured after 48 hrs by Western blot analysis; assay type: functional, cell-based
HCT-116 [24] = assay: Upregulation of p16 level in human HCT-116 cells at upto 4 uM measured after 72 hrs by Western blot analysis; assay type: functional, cell-based
In short: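 HCT116 cells treated with ligand at 0-4 uM for 72 h. Lysates immunoblotted for Lamin B1, p53, p21, p16, gamma-H2A.x, caspase-3 and cleaved caspase-3, with beta-actin as loading control.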

[25] = Toxicity in BALB/c nude mouse assessed as change in mean red blood cell hemoglobin concentration at 5 mg/kg, iv administered every two days for 16 days; assay type: organism-based; settings: in vivo, 384 h, time 16 day; in short: as §3
[26] = Drug localization in human HCT-116 cells transfected with Cy5-SS19 non G4 DNA at 4 uM incubated for 1 hr by hoechst33342 staining based analysis; assay type: ADME, cell-based; settings: hct-116, 1 h
In short: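 HCT116 cells transfected with Cy5-labelled DNA (excitation 635 nm) for 24 h. Ligand 4 uM added for 1 h, then Hoechst33342 1 uM for 30 min. Colocalization of ligand with Cy5 quantified by Pearson r from confocal images.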

Quadruplex DNA [27] = assay: Binding affinity to mito 55 G4 DNA (unknown origin) assessed as dissociation constant measured upto 150 secs by isothermal titration calorimetry assay; assay type: nucleic-acid assay
[28] = Drug localization in lysosome of living human HCT-116 cells assessed as colocalization at 4 uM incubated for 1 hr by lyso-tracker blue staining based analysis; assay type: ADME, subcellular; settings: hct-116, 1 h

Activity (DNA [1]): inactive | Kd (DNA [2]): > 4700 nM | Drug uptake [7]: Not Active | Activity (Quadruplex DNA [8]): inactive | Activity (Quadruplex DNA [9]): Active | Drug uptake [10]: Not Active | IC50 (MDA-MB-231): 34600 nM | ΔTm (DNA [11]): 0.5 °C | Drug uptake [17]: Not Active | Activity (Quadruplex DNA [19]): inactive | Kd (Quadruplex DNA [21]): 110 nM | Drug uptake [22]: Not Active | Drug uptake [26]: Not Active | Kd (Quadruplex DNA [27]): 60 nM | Drug uptake [28]: Not Active
Compound: C(=C\c1ccc2ccccc2[n+]1CCCCCCCC[n+]1c(/C=C/c2ccc(N3CCCCC3)cc2)ccc2ccccc21)/c1ccc(N2CCCCC2)cc1.[I-].[I-]
Activity (HCT-116 [3]): Dose-Dependent Effect | Activity (HCT-116 [4]): Active | Activity (HCT-116 [5]): Active | Activity (HCT-116 [6]): Active | Activity [12]: Non-Toxic | Activity (HCT-116 [13]): Active | Activity (HCT-116 [14]): 66.01% | Activity (HCT-116 [15]): inactive | Activity (HCT-116 [16]): Active | Activity (HCT-116 [18]): Active | Activity (HCT-116 [20]): Active | Activity (HCT-116 [23]): Active | Activity (HCT-116 [24]): Active | Activity [25]: Non-Toxic
